Data reported in ChEMBL document CHEMBL4665870, “RNA drug discovery: Conformational restriction enhances specific modulation of the T-box riboswitch function” (Bioorg Med Chem, 2020).
Calls of active or inactive are those of the source. No cut-off for these calls is given here.

Test system: not listed separately
Assay: Binding affinity to 5'TAMRA-antiterminator RNA (unknown origin) assessed as structural changes by fluorescence-monitored ligand binding assay relative to bulge deletion AM
With CC(=O)c1ccc(NC(=O)OC[C@H]2OC(=O)N3CCc4c(-c5ccccc5)nnn4C[C@H]23)cc1 the Activity was “Active”.
In the case of O=C(Cc1ccccc1)OC[C@H]1OC(=O)N2CCc3c(-c4ccccc4)nnn3C[C@H]12, the Activity was “Active”.
In the case of CC(=O)c1ccc(NC(=O)OC[C@@H]2OC(=O)N3CCc4c(-c5ccccc5)nnn4C[C@@H]23)cc1, the Activity was “Active”.
With O=C(Cc1ccccc1)OC[C@@H]1OC(=O)N2CCc3c(-c4ccccc4)nnn3C[C@@H]12 the Activity was “Active”.

Test system: not listed separately
Assay: Inhibition of tRNA-induced Escherichia coli RNA polymerase mediated T-box riboswitch transcription readthrough assessed as overall transcription in presence of RTprb and dsDNA at 100 uM by fluorescence-monitored in vitro transcription assay
In short: (§1)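 In vitro transcription with 10 nM DNA template and 0.05 U/μL E. coli RNA polymerase sigma-saturated holoenzyme. Readout by 100 nM molecular beacon, with or without 30 nM tRNA and 100 μM ligand, at 28 °C. Readthrough = fluorescence at 6 h minus 0 min. Triplicates, unpaired t-test.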
For CC(=O)c1ccc(NC(=O)OC[C@@H]2OC(=O)N[C@H]2CN2CCN(c3ccccc3)CC2)cc1, the inhibition was “inactive”.
With O=C(Cc1ccccc1)OC[C@@H]1OC(=O)N[C@H]1CN1CCN(c2ccccc2)CC1 the inhibition was “inactive”.
With CC(=O)c1ccc(NC(=O)OC[C@H]2OC(=O)N[C@@H]2CN2CCN(c3ccccc3)CC2)cc1 the inhibition was “inactive”.
For CC(=O)c1ccc(NC(=O)OC[C@H]2OC(=O)N3CCc4c(-c5ccccc5)nnn4C[C@H]23)cc1, the inhibition was “inactive”.
With O=C(Cc1ccccc1)OC[C@H]1OC(=O)N2CCc3c(-c4ccccc4)nnn3C[C@H]12 the inhibition was “inactive”.
For O=C(Cc1ccccc1)OC[C@H]1OC(=O)N[C@@H]1CN1CCN(c2ccccc2)CC1, the inhibition was “inactive”.
For CC(=O)c1ccc(NC(=O)OC[C@@H]2OC(=O)N3CCc4c(-c5ccccc5)nnn4C[C@@H]23)cc1, the inhibition was “inactive”.
In the case of O=C(Cc1ccccc1)OC[C@@H]1OC(=O)N2CCc3c(-c4ccccc4)nnn3C[C@@H]12, the inhibition was “inactive”.

Test system: not listed separately
Assay: Effect on HEX-antiterminator RNA-DABCYL (unknown origin) thermal stability at 100 uM by measuring fluorescence by AriaMx Real-Time PCR system
In short: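 100 nM fluorophore–quencher 5′-HEX-AM-3′-DABCYL with 100 μM ligand in 10 mM sodium phosphate, 0.01 mM EDTA, pH 6.5, 5% DMSO. Fluorescence read (ex 535 nm / em 555 nm) while heating 40–90 °C. Tm taken from the first derivative of the raw data.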
In the case of CC(=O)c1ccc(NC(=O)OC[C@H]2OC(=O)N3CCc4c(-c5ccccc5)nnn4C[C@H]23)cc1, the Activity was “inactive”.
With O=C(Cc1ccccc1)OC[C@H]1OC(=O)N2CCc3c(-c4ccccc4)nnn3C[C@H]12 the Activity was “inactive”.
In the case of CC(=O)c1ccc(NC(=O)OC[C@@H]2OC(=O)N3CCc4c(-c5ccccc5)nnn4C[C@@H]23)cc1, the Activity was “inactive”.
For O=C(Cc1ccccc1)OC[C@@H]1OC(=O)N2CCc3c(-c4ccccc4)nnn3C[C@@H]12, the Activity was “inactive”.

Test system: not listed separately
Assay: Induction of tRNA-5'TAMRA-antiterminator RNA (unknown origin) complex disruption using fluorescently-labeled AM at 100 uM by fluorescence anisotropy monitored complex disruption assay
In short: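 Fluorescence anisotropy of 100 nM 5′-TAMRA-AM with 2.5 μM tRNA and 100 μM ligand (n = 3). Controls were AM alone (r−) and AM plus tRNA (r+), run in replicate. Significance assessed by unpaired t-test.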
For CC(=O)c1ccc(NC(=O)OC[C@H]2OC(=O)N3CCc4c(-c5ccccc5)nnn4C[C@H]23)cc1, the Activity was -28%.
For O=C(Cc1ccccc1)OC[C@H]1OC(=O)N2CCc3c(-c4ccccc4)nnn3C[C@H]12, the Activity was “inactive”.
Compound CC(=O)c1ccc(NC(=O)OC[C@@H]2OC(=O)N3CCc4c(-c5ccccc5)nnn4C[C@@H]23)cc1 has an Activity of -20%.
In the case of O=C(Cc1ccccc1)OC[C@@H]1OC(=O)N2CCc3c(-c4ccccc4)nnn3C[C@@H]12, the Activity was “inactive”.

Test system: not listed separately
Assay: Inhibition of tRNA-induced Escherichia coli RNA polymerase mediated T-box riboswitch transcription readthrough assessed as riboswitch function in presence of RTprb and dsDNA at 100 uM by fluorescence-monitored in vitro transcription assay
In short: as §1
With CC(=O)c1ccc(NC(=O)OC[C@@H]2OC(=O)N[C@H]2CN2CCN(c3ccccc3)CC2)cc1 the inhibition was “Active”.
For O=C(Cc1ccccc1)OC[C@@H]1OC(=O)N[C@H]1CN1CCN(c2ccccc2)CC1, the inhibition was “Active”.
With CC(=O)c1ccc(NC(=O)OC[C@H]2OC(=O)N[C@@H]2CN2CCN(c3ccccc3)CC2)cc1 the inhibition was “Active”.
For CC(=O)c1ccc(NC(=O)OC[C@H]2OC(=O)N3CCc4c(-c5ccccc5)nnn4C[C@H]23)cc1, the inhibition was “Active”.
For O=C(Cc1ccccc1)OC[C@H]1OC(=O)N2CCc3c(-c4ccccc4)nnn3C[C@H]12, the inhibition was “Active”.
In the case of O=C(Cc1ccccc1)OC[C@H]1OC(=O)N[C@@H]1CN1CCN(c2ccccc2)CC1, the inhibition was “Active”.
For CC(=O)c1ccc(NC(=O)OC[C@@H]2OC(=O)N3CCc4c(-c5ccccc5)nnn4C[C@@H]23)cc1, the inhibition was “Active”.
With O=C(Cc1ccccc1)OC[C@@H]1OC(=O)N2CCc3c(-c4ccccc4)nnn3C[C@@H]12 the inhibition was “Active”.

Test system: T-box riboswitch antiterminator RNA (Bacillus subtilis)
Assay: Binding affinity to 5'TAMRA antiterminator C11U RNA (unknown origin) assessed as structural changes by fluorescence-monitored ligand binding assay relative to bulge deletion AM
In the case of CC(=O)c1ccc(NC(=O)OC[C@H]2OC(=O)N3CCc4c(-c5ccccc5)nnn4C[C@H]23)cc1, the Activity was “Active”.
In the case of O=C(Cc1ccccc1)OC[C@H]1OC(=O)N2CCc3c(-c4ccccc4)nnn3C[C@H]12, the Activity was “inactive”.
For CC(=O)c1ccc(NC(=O)OC[C@@H]2OC(=O)N3CCc4c(-c5ccccc5)nnn4C[C@@H]23)cc1, the Activity was “Active”.
In the case of O=C(Cc1ccccc1)OC[C@@H]1OC(=O)N2CCc3c(-c4ccccc4)nnn3C[C@@H]12, the Activity was “Active”.
